# Laboratory results as given in ChEMBL document CHEMBL3580561, “Mitigation of Acetylcholine Esterase Activity in the 1,7-Diazacarbazole Series of Inhibitors of Checkpoint Kinase 1” (J Med Chem, 2015).
# Columns and labels:
# [1] = Oral bioavailability in Beagle dog at 2 mg/kg suspension at pH 6.5; type: ADME, organism-based, Canis lupus familiaris; conditions: in vivo
# [2] = Plasma protein binding in cynomolgus monkey; type: ADME, cell-free, Macaca fascicularis; conditions: read-out: PPB (converted)
# [3] = Cmax in Sprague-Dawley rat at 5 mg/kg, po suspension at pH 6.5; type: ADME, organism-based; design: dose 5 mg/kg, route oral; conditions: in vivo
# [4] = tested on: Mus musculus; test: (§1) Oral bioavailability in CD1 mouse at 5 mg/kg suspension at pH 6.5; type: ADME, organism-based; conditions: mouse, in vivo, pH 6.5, 5 mg/kg
# [5] = tested on: HT-29; test: Cytotoxicity against human HT-29 cells assessed as 10-fold reduction of gemcitabine IC50 after 72 hrs by Isobologram assay relative to untreated control; type: functional
# Method in brief: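 HT-29 cells exposed 72 h to a range of gemcitabine hydrochloride concentrations, alone or combined with varying ChK1 inhibitor concentrations. Viability read by CellTiter-Glo luminescence. […] Synergy judged by combination index or Bliss independence analysis.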
# [6] = Plasma protein binding in Sprague-Dawley rat; type: ADME, cell-free; conditions: read-out: PPB (converted)
# [7] = tested on: HT-29; test: Potentiation of gemcitabine-induced anticancer activity in human HT-29 cells xenografted in NCr nude mouse assessed as reduction in tumor volume measured after four cycles with 60 mg/kg, ip gemcitabine at four day intervals at 50 mg/kg, po; type: functional; design: scale not given: the % may be the effect or the level left
# Method in brief: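 NCr nude mice, 8–12 weeks old, inoculated with 5×10^6 HT-29 cells in HEPES-buffered saline:Matrigel 50:50. Volume-matched cohorts formed at 125–250 mm³. Gemcitabine 60 mg/kg given i.p. in saline. Inhibitor given orally in 0.5% methylcellulose/0.2% Tween 80 suspension 24 h later. Four cycles at four-day intervals. Tumor volume monitored. %TGI by linear mixed-effect modeling; two-way ANOVA with Tukey test.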
# [8] = AUC in Beagle dog at 2 mg/kg, po suspension at pH 6.5; type: ADME, organism-based, Canis lupus familiaris; conditions: in vivo
# [9] = Volume of distribution at steady state in cynomolgus monkey at 1 mg/kg, iv solution at pH 4.5; type: ADME, organism-based, Macaca fascicularis; conditions: in vivo, read-out: Vdss
# [10] = molecular target: Acetylcholinesterase (Homo sapiens, UniProt P22303); test: Inhibition of human acetylcholine esterase by horseradish peroxidase-coupled fluorescence assay
# Method in brief: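 Human AChE at 0.006 U/ml, with 0.25 μM acetylcholine chloride, 0.06 U/ml choline oxidase, 0.05 U/ml horseradish peroxidase and 200 μM Amplex Red, in proprietary buffer with test compound. Incubated 30 min at 25 °C. Fluorescence read.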
# [11] = molecular target: T1, Serine/threonine-protein kinase Chk1 (Homo sapiens, UniProt O14757); test: Inhibition of CHK1 in human HT29 cells assessed as phosphorylation of histone H3 after 24 hrs by checkpoint abrogation cellular assay; type: cell-based, HT-29
# T1 sequence (O14757 whole entry): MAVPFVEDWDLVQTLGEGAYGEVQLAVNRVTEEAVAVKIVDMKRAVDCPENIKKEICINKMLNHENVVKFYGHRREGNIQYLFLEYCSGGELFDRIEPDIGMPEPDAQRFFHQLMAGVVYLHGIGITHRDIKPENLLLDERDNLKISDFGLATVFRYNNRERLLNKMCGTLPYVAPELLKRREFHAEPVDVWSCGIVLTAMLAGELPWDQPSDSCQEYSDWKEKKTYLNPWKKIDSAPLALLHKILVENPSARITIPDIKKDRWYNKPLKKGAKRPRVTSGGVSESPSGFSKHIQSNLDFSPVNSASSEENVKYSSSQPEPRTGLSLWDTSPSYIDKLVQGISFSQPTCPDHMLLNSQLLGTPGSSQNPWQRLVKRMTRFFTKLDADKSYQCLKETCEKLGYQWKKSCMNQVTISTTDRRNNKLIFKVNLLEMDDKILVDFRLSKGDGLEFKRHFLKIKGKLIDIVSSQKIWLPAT
# [12] = Cmax in Beagle dog at 2 mg/kg, po suspension at pH 6.5; type: ADME, organism-based, Canis lupus familiaris; design: dose 2 mg/kg, route oral; conditions: in vivo
# [13] = Cmax in cynomolgus monkey at 2 mg/kg, po suspension at pH 6.5; type: ADME, organism-based, Macaca fascicularis; design: dose 2 mg/kg, route oral; conditions: in vivo
# [14] = AUC in cynomolgus monkey at 2 mg/kg, po suspension at pH 6.5; type: ADME, organism-based, Macaca fascicularis; conditions: in vivo
# [15] = Oral bioavailability in Sprague-Dawley rat at 5 mg/kg suspension at pH 6.5; type: ADME, organism-based; conditions: in vivo
# [16] = AUC in Sprague-Dawley rat at 5 mg/kg, po suspension at pH 6.5; type: ADME, organism-based; conditions: in vivo
# [17] = tested on: Mus musculus; test: (§2) AUC in CD1 mouse at 5 mg/kg, po suspension at pH 6.5; type: ADME, organism-based; conditions: mouse, in vivo, pH 6.5, 5 mg/kg
# [18] = tested on: HT-29; test: Potentiation of 60 mg/kg gemcitabine-induced anticancer activity in human HT-29 cells xenografted in po treated mouse assessed as increase in gammaH2AX by Western blot analysis; type: functional, organism-based
# Method in brief: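 HT-29 xenograft mice (n=4 per randomized group) got gemcitabine 60 mg/kg or saline. After 24 h they received an oral inhibitor dose in MCT (0.5% methylcellulose/0.2% Tween 80) or vehicle. Tumors were excised 16 h later, flash-frozen and lysed. Western blots (25 μg/lane) were probed for pS139 H2AX and total H2AX with IR-dye detection. The γH2AX:total ratio is expressed as fold-change from the gemcitabine-only group mean.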
# [19] = Oral bioavailability in cynomolgus monkey at 2 mg/kg suspension at pH 6.5; type: ADME, organism-based, Macaca fascicularis; conditions: in vivo
# [20] = Volume of distribution at steady state in CD1 mouse at 1 mg/kg, iv solution at pH 4.5; type: ADME, organism-based; conditions: in vivo, read-out: Vdss
# [21] = Clearance in Beagle dog at 1 mg/kg, iv solution at pH 4.5; type: ADME, organism-based, Canis lupus familiaris; conditions: in vivo
# [22] = molecular target: T1, Serine/threonine-protein kinase Chk1; test: Inhibition of human recombinant Chk1 using biotinylated AKT substrate after 30 mins by Alphascreen biochemical assay
# [23] = tested on: HT-29; test: Cytotoxicity against human HT-29 cells after 72 hrs by CellTiter-Glo luminescent assay; type: functional; conditions: HT-29, 72 h
# Method in brief: (§3)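 HT-29 cells exposed 72 h to a range of gemcitabine concentrations, alone or combined with a range of ChK1 inhibitor concentrations. Viability read by CellTiter-Glo luminescence. […] Synergy assessed by combination index or Bliss independence.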
# [24] = tested on: HT-29; test: Potentiation of gemcitabine-induced anticancer activity in human HT-29 cells xenografted in po treated NCr nude mouse assessed as reduction in tumor volume measured after four cycles with 60 mg/kg, ip gemcitabine at four day intervals; type: functional, organism-based
# Method in brief: (§4)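 NCr nude mice aged 8–12 weeks were inoculated with 5×10^6 HT-29 cells in HEPES-buffered saline:Matrigel 50:50. At 125–250 mm³, tumors were split into volume-matched cohorts (n=5 or 10). Gemcitabine in saline was given i.p., and the inhibitor as an MCT suspension by oral gavage 24 h later. Tumor volume and body weight were monitored. %TGI was derived by linear mixed-effect modeling, with two-way ANOVA/Tukey for p-values.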
# [25] = Clearance in Sprague-Dawley rat at 1 mg/kg, iv solution at pH 4.5; type: ADME, organism-based; conditions: in vivo
# [26] = Clearance in cynomolgus monkey at 1 mg/kg, iv solution at pH 4.5; type: ADME, organism-based, Macaca fascicularis; conditions: in vivo
# [27] = Volume of distribution at steady state in Beagle dog at 1 mg/kg, iv solution at pH 4.5; type: ADME, organism-based, Canis lupus familiaris; conditions: in vivo, read-out: Vdss
# [28] = tested on: HT-29; test: Cytotoxicity against human HT-29 cells assessed as 10-fold reduction of gemcitabine IC50 after 72 hrs by Isobologram assay; type: functional; conditions: HT-29, 72 h; method in brief: as §3
# [29] = Plasma protein binding in Beagle dog; type: ADME, cell-free, Canis lupus familiaris; conditions: read-out: PPB (converted)
# [30] = tested on: Mus musculus; test: Toxicity in human HT-29 cells xenografted in NCr nude mouse assessed as body weight change measured after four cycles with 60 mg/kg, ip gemcitabine at four day intervals at 50 mg/kg, po; type: organism-based; conditions: in vivo; method in brief: as §4
# [31] = Volume of distribution at steady state in Sprague-Dawley rat at 1 mg/kg, iv solution at pH 4.5; type: ADME, organism-based; conditions: in vivo, read-out: Vdss
# [32] = Plasma protein binding in CD1 mouse; type: ADME, cell-free; conditions: read-out: PPB (converted)
# [33] = Cmax in CD1 mouse at 5 mg/kg, po suspension at pH 6.5; type: ADME, organism-based; design: dose 5 mg/kg, route oral; conditions: in vivo
# [34] = as §1; type: ADME, organism-based; conditions: CD1, mouse, in vivo, 5 mg/kg, pH 6.5
# [35] = as §2; type: ADME, organism-based; conditions: CD1, mouse, in vivo, 5 mg/kg, pH 6.5
# [36] = tested on: Mus musculus; test: Toxicity in human HT-29 cells xenografted in NCr nude mouse assessed as body weight change measured after five cycles with 120 mg/kg, ip gemcitabine at five day intervals at 50 mg/kg, po; type: organism-based; conditions: in vivo; method in brief: as §4
# [37] = tested on: HT-29; test: Potentiation of gemcitabine-induced anticancer activity in human HT-29 cells xenografted in po treated NCr nude mouse assessed as reduction in tumor volume measured after five cycles with 120 mg/kg, ip gemcitabine at five day intervals; type: functional, organism-based; method in brief: as §4
# [38] = Clearance in CD1 mouse at 1 mg/kg, iv solution at pH 4.5; type: ADME, organism-based; conditions: in vivo
# Sequence of Acetylcholinesterase (P22303 whole entry): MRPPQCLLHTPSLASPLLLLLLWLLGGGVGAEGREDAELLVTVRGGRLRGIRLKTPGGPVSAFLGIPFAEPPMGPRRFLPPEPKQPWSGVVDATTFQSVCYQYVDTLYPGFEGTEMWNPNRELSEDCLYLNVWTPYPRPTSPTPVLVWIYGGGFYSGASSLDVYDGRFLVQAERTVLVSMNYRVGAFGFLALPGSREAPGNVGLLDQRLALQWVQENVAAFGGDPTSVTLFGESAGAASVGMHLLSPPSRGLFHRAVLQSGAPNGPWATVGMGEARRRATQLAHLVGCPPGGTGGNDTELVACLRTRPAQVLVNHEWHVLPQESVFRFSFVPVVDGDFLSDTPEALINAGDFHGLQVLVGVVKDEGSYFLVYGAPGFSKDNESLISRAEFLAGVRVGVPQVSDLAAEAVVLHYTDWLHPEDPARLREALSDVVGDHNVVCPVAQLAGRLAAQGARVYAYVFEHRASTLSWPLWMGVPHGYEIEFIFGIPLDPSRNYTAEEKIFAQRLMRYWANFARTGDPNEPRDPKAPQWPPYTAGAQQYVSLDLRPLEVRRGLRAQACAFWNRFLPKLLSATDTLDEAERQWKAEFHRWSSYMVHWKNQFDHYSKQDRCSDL
Structure (SMILES),bioavailability [1],fraction unbound [2],Cmax [3],fold change (FC) [5],fraction unbound [6],AUC [8],Vd [9],IC50 [10],EC50 [11],Cmax [12],Cmax [13],AUC [14],bioavailability [15],AUC [16],Activity [18],bioavailability [19],Vd [20],clearance [21],IC50 [22],GI50 [23],further results
N#Cc1cc2c(cn1)[nH]c1ncc(-c3ccc(CN4CCC5(CC4)COC5)cc3)cc12,46.7%,0.049,1100 nM,> 156,0.025,3.51 µM·h,17.1 L/kg,2420 nM,72.8 nM,200 nM,86 nM,0.91 µM·h,116%,8.63 µM·h,Dose-dependent effect,34%,7.33 L/kg,10.9 mL/min/kg,2.5 nM,> 2500 nM,F [4]: 48.5%; Activity [7]: 111%; AUC [17]: 1.33 µM·h; Activity [24]: Dose-dependent effect; clearance [25]: 27.5 mL/min/kg; clearance [26]: 30.8 mL/min/kg; Vd [27]: 9.63 L/kg; EC10 [28]: 16 nM; fraction unbound [29]: 0.052; Activity [30]: Non-toxic; Vd [31]: 7.55 L/kg; fraction unbound [32]: 0.038; Cmax [33]: 191 nM
N#Cc1cc2c(cn1)[nH]c1ncc(-c3ccc(CN4CCCCC4)cc3)cc12,13.1%,0.117,520 nM,870,0.047,0.101 µM·h,25.7 L/kg,333 nM,53.2 nM,21 nM,44 nM,0.869 µM·h,67.4%,6.19 µM·h,Dose-dependent effect,43.8%,6.57 L/kg,118 mL/min/kg,1 nM,8700 nM,bioavailability [34]: 86.5%; AUC [35]: 2.68 µM·h; Activity [36]: Non-toxic; Activity [37]: Dose-dependent effect; clearance [38]: 55.8 mL/min/kg; clearance [25]: 24.7 mL/min/kg; clearance [26]: 45.8 mL/min/kg; Vd [27]: 23.4 L/kg; EC10 [28]: 10 nM; fraction unbound [29]: 0.132; Vd [31]: 6.35 L/kg; fraction unbound [32]: 0.05; Cmax [33]: 386 nM
N#Cc1cc2c(cn1)[nH]c1ncc(-c3ccc(CN4CCC[C@@H](O)C4)cc3)cc12,–,–,–,–,–,–,–,708 nM,118 nM,–,–,–,–,–,–,–,–,–,1.9 nM,–,–
CCN1CCc2cc(-c3cnc4[nH]c5cnc(C#N)cc5c4c3)ccc2C1,–,–,–,–,–,–,–,160 nM,152 nM,–,–,–,–,–,–,–,–,–,2.3 nM,–,–
c1cnc(-c2cc3c(cn2)[nH]c2ncc(-c4ccc(CN5CCCCC5)cc4)cc23)cn1,–,–,–,–,–,–,–,1210 nM,168 nM,–,–,–,–,–,–,–,–,–,2.3 nM,–,–
